Columns and labels:
Format in all cases: functional
BT-549 = test: Cytotoxicity against human BT549 cells after 48 hrs by SRB assay; settings: BT-549, 48 h
Outline: (§1)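 NCI 60-cell-line screen. Cells preincubated 24 h at 37 °C, 5% CO2; time-zero plates TCA-fixed. Compounds dissolved in DMSO and tested at five concentrations (100, 10, 1.0, 0.1, 0.01 µM) for 48 h continuous exposure. Adherent cells fixed with cold TCA (10% final), then SRB stained; absorbance at 515 nm. GI50, TGI and LC50 calculated from growth relative to time-zero and untreated controls.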

NCI-H460 = test: Cytotoxicity against human NCI-H460 cells after 48 hrs by SRB assay; settings: NCI-H460, 48 h; outline: as §1
ACHN = test: Cytotoxicity against human ACHN cells after 48 hrs by SRB assay; outline: as §1
SK-OV-3 = test: Cytotoxicity against human SKOV3 cells after 48 hrs by SRB assay; settings: SK-OV-3, 48 h; outline: as §1
MDA-MB-231 = test: Cytotoxicity against human MDA-MB-231 cells after 48 hrs by SRB assay; settings: MDA-MB-231, 48 h; outline: as §1
OVCAR-4 = test: Cytotoxicity against human OVCAR4 cells after 48 hrs by SRB assay; settings: OVCAR-4, 48 h; outline: as §1
Plasmodium falciparum = test: Antimalarial activity against Plasmodium falciparum NF54 infected in human serum at 20 ug/ml after 48 hrs by fluorometric method
Outline: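 Asynchronous P. falciparum NF54 at 1.5–2% parasitemia, 5% hematocrit in RPMI with 10% human serum, exposed 48 h at 37 °C under 90% N2/5% CO2/5% O2 at the stated concentration; parasite DNA stained with ethidium bromide after proteinase K lysis; viability % = (Flu treated − medium)/(Flu untreated − medium) ×100; triplicate.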

NCI/ADR-RES = test: Cytotoxicity against human NCI/ADR-RES cells after 48 hrs by SRB assay; outline: as §1
OVCAR-5 = test: Cytotoxicity against human OVCAR5 cells after 48 hrs by SRB assay; settings: OVCAR-5, 48 h; outline: as §1
SK-MEL-5 = test: Cytotoxicity against human SK-MEL-5 cells after 48 hrs by SRB assay; settings: SK-MEL-5, 48 h; outline: as §1
A498 = test: Cytotoxicity against human A498 cells after 48 hrs by SRB assay; settings: A498, 48 h; outline: as §1
SR = test: Cytotoxicity against human SR cells after 48 hrs by SRB assay
Outline: (§2)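 NCI 60-cell screen. Cells grew 24 h (37 °C, 5% CO2) before compound was added. Compounds were in DMSO and diluted in medium with gentamicin, then tested at five levels (100, 10, 1.0, 0.1, 0.01 µM) with 48 h continuous exposure. Adherent cells were fixed with TCA (10% final) and stained with 0.4% SRB, absorbance read at 515 nm. A time-zero plate was included. LC50 is the concentration giving 50% loss of protein relative to time zero.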

SF-539 = test: Cytotoxicity against human SF539 cells after 48 hrs by SRB assay; settings: SF-539, 48 h; outline: as §1
M14 = test: Cytotoxicity against human M14 cells after 48 hrs by SRB assay; settings: M14, 48 h; outline: as §1
MDA-MB-468 = test: Cytotoxicity against human MDA-MB-468 cells after 48 hrs by SRB assay; settings: MDA-MB-468, 48 h; outline: as §1
SF-295 = test: Cytotoxicity against human SF295 cells after 48 hrs by SRB assay; settings: SF-295, 48 h; outline: as §1
MCF7 = test: Cytotoxicity against human MCF7 cells after 48 hrs by SRB assay; settings: MCF7, 48 h; outline: as §1
MOLT-4 = test: Cytotoxicity against human MOLT4 cells after 48 hrs by SRB assay; settings: MOLT-4, 48 h; outline: as §1
786-0 = test: Cytotoxicity against human 786-0 cells after 48 hrs by SRB assay; settings: 786-0, 48 h; outline: as §1
NCI-H522 = test: Cytotoxicity against human NCI-H522 cells after 48 hrs by SRB assay; settings: NCI-H522, 48 h; outline: as §1
DU-145 = test: Cytotoxicity against human DU145 cells after 48 hrs by SRB assay; settings: DU-145, 48 h; outline: as §1
NCI-H23 = test: Cytotoxicity against human NCI-H23 cells after 48 hrs by SRB assay; settings: NCI-H23, 48 h; outline: as §1
HL-60(TB) = test: Cytotoxicity against human HL-60(TB) cells after 48 hrs by SRB assay; settings: HL-60, 48 h; outline: as §1
SNB-75 = test: Cytotoxicity against human SNB75 cells after 48 hrs by SRB assay; settings: SNB-75, 48 h; outline: as §2
HCT-15 = test: Cytotoxicity against human HCT15 cells after 48 hrs by SRB assay; settings: HCT-15, 48 h; outline: as §1
U-251 = test: Cytotoxicity against human U251 cells after 48 hrs by SRB assay; settings: U-251, 48 h; outline: as §2
UO-31 = test: Cytotoxicity against human UO31 cells after 48 hrs by SRB assay; settings: UO-31, 48 h; outline: as §2
Malme-3M = test: Cytotoxicity against human MALME-3M cells after 48 hrs by SRB assay; outline: as §1
Hs-578T = test: Cytotoxicity against human Hs578T cells after 48 hrs by SRB assay; outline: as §1
HCT-116 = test: Cytotoxicity against human HCT116 cells after 48 hrs by SRB assay; settings: HCT-116, 48 h; outline: as §1
MDA-MB-435 = test: Cytotoxicity against human MDA-MB-435 cells after 48 hrs by SRB assay; settings: MDA-MB-435, 48 h; outline: as §1
OVCAR-3 = test: Cytotoxicity against human OVCAR3 cells after 48 hrs by SRB assay; settings: OVCAR-3, 48 h; outline: as §1
CCRF-CEM = test: Cytotoxicity against human CCRF-CEM cells after 48 hrs by SRB assay; outline: as §1
[1] = read-out: LC50 (the source's name)

O=CN1N=C(c2cccc(Nc3ccnc4cc(Cl)ccc34)c2)CC1c1ccc(Cl)cc1 (stereo not given)
GI50 (BT-549): 1.36 µM
LC50 (50% net cell kill vs time zero) (BT-549): > 100 µM
GI50 (NCI-H460): 0.79 µM
LC50 (NCI-H460): > 100 µM
GI50 (ACHN): 5.18 µM
CC50 (ACHN; [1]): > 100 µM
GI50 (SK-OV-3): 3.48 µM
LC50 (concentration killing 50% of cells) (SK-OV-3): > 100 µM
GI50 (MDA-MB-231): 2.12 µM
LC50 (concentration killing 50% of cells present at time zero) (MDA-MB-231): > 100 µM
GI50 (OVCAR-4): 4.13 µM
LC50 (OVCAR-4): > 100 µM
inhibition at 20 µg/mL (Plasmodium falciparum): 7%
GI50 (NCI/ADR-RES): 0.76 µM
CC50 (NCI/ADR-RES; [1]): > 100 µM
GI50 (OVCAR-5): > 100 µM
LC50 (OVCAR-5): > 100 µM
GI50 (SK-MEL-5): 1.86 µM
LC50 (concentration killing 50% of cells present at time zero) (SK-MEL-5): > 100 µM
GI50 (A498): 0.83 µM
CC50 (A498; [1]): > 100 µM
GI50 (SR): 0.37 µM
LC50 (SR): > 100 µM
GI50 (SF-539): 3.78 µM
CC50 (SF-539; [1]): > 100 µM
GI50 (M14): 1.04 µM
CC50 (M14; [1]): > 100 µM
GI50 (MDA-MB-468): 0.42 µM
LC50 (MDA-MB-468): > 100 µM
GI50 (SF-295): 1.06 µM
LC50 (SF-295): > 100 µM
GI50 (MCF7): 0.81 µM
CC50 (MCF7; [1]): > 100 µM
GI50 (MOLT-4): 1.92 µM
LC50 (MOLT-4): > 100 µM
GI50 (786-0): 4.73 µM
LC50 (786-0): > 100 µM
GI50 (NCI-H522): 0.8 µM
CC50 (NCI-H522; [1]): > 100 µM
GI50 (DU-145): 4.17 µM
LC50 (concentration killing 50% of cells) (DU-145): > 100 µM
GI50 (NCI-H23): 2.48 µM
CC50 (NCI-H23; [1]): > 100 µM
GI50 (HL-60(TB)): 1.1 µM
CC50 (HL-60(TB); [1]): 40.2 µM
GI50 (SNB-75): 1.58 µM
LC50 (50% net cell kill) (SNB-75): > 100 µM
GI50 (HCT-15): 0.9 µM
LC50 (concentration killing 50% of cells relative to time zero) (HCT-15): > 100 µM
GI50 (U-251): 1.29 µM
CC50 (U-251; [1]): > 100 µM
GI50 (UO-31): 0.88 µM
LC50 (UO-31): > 100 µM
GI50 (Malme-3M): 1.63 µM
LC50 (Malme-3M): > 100 µM
GI50 (Hs-578T): 1.97 µM
LC50 (50% net cell kill) (Hs-578T): > 100 µM
GI50 (HCT-116): 0.6 µM
LC50 (HCT-116): > 100 µM
GI50 (MDA-MB-435): 0.29 µM
LC50 (MDA-MB-435): > 100 µM
GI50 (OVCAR-3): 1.2 µM
LC50 (OVCAR-3): > 100 µM
GI50 (CCRF-CEM): 2.34 µM
LC50 (concentration killing 50% of cells relative to time zero) (CCRF-CEM): > 100 µM
